Tested on: MS2 coat protein
Assay: apparent Kd, MS2 coat protein; higher = weaker binding; RNA-MaP array; tryptophan 2.4 mM where present
Outline: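 Stalled E. coli RNA polymerase transcribed the designs on Illumina sequencing-chip clusters. SNAP-549-labelled MS2 coat protein was titrated from 0.7 or 1.5 nM, doubling to 3 µM, without and then with constant ligand, in 100 mM Tris-HCl pH 7.5, 80 mM KCl, 4 mM MgCl2, BSA, DTT, yeast tRNA and Tween-20. Per-cluster binding curves were fitted to green signal normalised to red-channel RNA signal and control-cluster median Fmax. The apparent Kd is the median of the filtered fits.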

[1] = designed as: OFF switch for tryptophan, no ligand
[2] = ligand present: tryptophan, designed as: OFF switch for tryptophan
[3] = designed as: ON switch for tryptophan, no ligand
[4] = ligand present: tryptophan, designed as: ON switch for tryptophan

| Sequence | apparent Kd [1] | apparent Kd [2] | apparent Kd [3] | apparent Kd [4] |
| --- | --- | --- | --- | --- |
| UUCAGCUAGUCGGCCGCCACUACAUGAGGAUCACCCAUGUCGGUCCUCACUGCUUCGGCAGUGUGUAGGACCGGGACUAGCUGAG | 72.3 nM | 720 nM | – | – |
| CUACAUUUGUAGAAACCGGUCAACAAUAAUCGAGGACCGGUACGGCCGCCACUCGAUGUGUUAUACACAUGAGGAUCACCCAUGU | – | – | 21.1 nM | 17.4 nM |
| GGUUACUCUACGGCCGCCACUGUCAUGUAAAGAUACCUGUACAUGACAUGAGGAUCACCCAUGUGCAGGACCGGGUAGUGUAACC | – | – | 152 nM | 130 nM |
| AUUAAUAAUAUGUAGACGGCGGAGACGAGACGAGGACCGGUACGGCCGCCACUCGUGUUAGUUAACAUGAGGAUCACCCAUGUUA | – | – | 12.5 nM | 12.8 nM |
| UAUUAUCAGUCGGCCGCCACUGUCACAUGAGGAUCACCCAUGUAACUUGGGUUAUAUUUAAUAUACAGGACCGGGACAAAGGCUA | 58.6 nM | 115 nM | – | – |
| AACAUACAAUAUUAGGUGGAUAUAAGGCGGCGAGGACCGGUACGGCCGCCACUCGCGUACAUGAGGAUCACCCAUGUCUGAAACU | – | – | 20.4 nM | 23.5 nM |
| AACAUGAGGAUCACCCAUGUGUCCUCGAAACGAGGACCGGUACGGCCGCCACUCGAAUAAGGUGUUGACGAAAAGUCAGCACCAA | 274 nM | 501 nM | – | – |
| AGAUUCGACACGGCCGCCACUUUCAGUGGCUGGUCACAUGGUGCACAUGAGGAUCACCCAUGUGGAAGGACCGGGUGUUGAGUCU | 28 nM | 91.9 nM | – | – |
| UGUCAGCGAAAGUUGACAUGUCUUACCGGUCGAGGACCGGUACGGCCGCCACUCGAUCACUCGCACAUGAGGAUCACCCAUGUUG | – | – | 18.9 nM | 14.3 nM |
| AGAUUCGACACGGCCGCCACUCGUGACGGAUUUCCGAGUGUCGAACAUGAGGAUCACCCAUGUACGAGGACCGGGUGUUGAGUCU | 74.7 nM | 499 nM | – | – |
| GGAGUAGGAAACUAUUCCAAUCCUCGUGAACGAGGACCGGUACGGCCGCCACUCGAUAAUUAAUAACAUGAGGAUCACCCAUGUA | 83.7 nM | 121 nM | – | – |

Source: the EternaBench riboswitch data
